Assay results of several laboratories.
Each line is one published result; the experiments were not run side by side.
Concentration: 1 µM
KIT T670I/V559D: Mast/stem cell growth factor receptor Kit (KIT, Homo sapiens, UniProt P10721, T670I/V559D)
KIT L576P: Mast/stem cell growth factor receptor Kit (KIT, Homo sapiens, UniProt P10721, L576P)
KIT D816H: Mast/stem cell growth factor receptor Kit (KIT, Homo sapiens, UniProt P10721, D816H)
KIT D816V: Mast/stem cell growth factor receptor Kit (KIT, Homo sapiens, UniProt P10721, D816V)
KIT V559D/V654A: Mast/stem cell growth factor receptor Kit (KIT, Homo sapiens, UniProt P10721, V559D/V654A)

SMILES	target	test	remaining binding
O=C(NCC1CCOCC1)c1n[nH]cc1NC(=O)c1c(F)cccc1F	KIT T670I/V559D	binding, competition with immobilised ligand	100%
O=C(NCCCN1CCOCC1)c1ccc(Nc2ncc(Cl)c(-c3ccc(Cl)s3)n2)cc1	KIT L576P	binding, competition with immobilised ligand	2.8%
O=C(Nc1cnc(Oc2ccc(F)cc2)nc1)N1CCc2ncccc2[C@@H]1c1ccc(F)cc1	KIT T670I/V559D	cell-free assay, competition with immobilised ligand	84%
c1cnn2ncc(-c3ccnc(N4CCC45COC5)n3)c2c1	KIT D816H	binding	80%
O=C(c1ccc(Nc2nccc(-c3cc4ccccc4s3)n2)cc1)N1CCC(N2CCCC2)CC1	KIT T670I/V559D	binding, competition with immobilised ligand	24%
N[C@H]1CCN(c2nccc(-c3cnn4ncccc34)n2)C1	KIT D816V	binding	87%
Nc1ncc2c(n1)-c1c([nH]c3ccc(C#CC4CC4)cc13)CCCC2	KIT D816H	binding, competition with immobilised ligand	89%
N#Cc1ccc(Nc2ccc3[nH]c(=O)[nH]c3c2)c(Cl)c1	KIT D816V	cell-free assay, competition with immobilised ligand	88%
CNC(=O)[C@@H]1CC[C@@H](n2c(-c3ccc4cnccc4c3)nc3ccc(C(=O)NCc4cccc(C(N)=O)c4)cc32)C1	KIT T670I/V559D	binding, competition with immobilised ligand	100%
O=C(NS(=O)(=O)c1ccc(NCC2CCOCC2)c([N+](=O)[O-])c1)c1ccc(N2CCN(Cc3ccc(C(F)(F)F)cc3-c3ccc(Cl)cc3)CC2)cc1Oc1cnc2[nH]ccc2c1	Mast/stem cell growth factor receptor Kit, autoinhibited (KIT, Homo sapiens, UniProt P10721)	cell-free assay, competition with immobilised ligand	100%
CC1CCCN1c1nccc(-c2cnn3ncccc23)n1 (stereo not drawn)	KIT D816V	binding	100%
CNC(=O)Nc1ccc2c(c1)CC[C@@]21OC(=O)N(CC(=O)N(Cc2ccc(F)cc2)[C@@H](C)C(F)(F)F)C1=O	Mast/stem cell growth factor receptor Kit (KIT, Homo sapiens, UniProt P10721, V559D)	cell-free assay, competition with immobilised ligand	100%
C[C@H]1CCN(c2nccc(-c3cnn4ncccc34)n2)C1	KIT L576P	binding	67%
C=CC(=O)N1CCC(C(=O)NCC(=O)N2CCN(c3nc(-c4cnc(N)nc4C(F)F)nc(N4CCOCC4)n3)CC2)CC1	Mast/stem cell growth factor receptor Kit (KIT, Homo sapiens, UniProt P10721, A829P)	binding, competition with immobilised ligand	100%
F[C@@H]1CCN(c2nccc(-c3cnn4ncccc34)n2)C1	KIT D816H	binding	85%
CCN1CCN(Cc2ccc(C(=O)Nc3ccc(C)c(Oc4ccc5c(c4)CC(=O)N5)c3)cc2C(F)(F)F)CC1	KIT V559D/V654A	binding, competition with immobilised ligand	24%
CNC(=O)Nc1ccc2c(c1)[C@@]1(CC2)OC(=O)N(CC(=O)N(Cc2ccc(F)cc2)[C@@H](C)C(F)(F)F)C1=O	KIT D816H	cell-free assay, competition with immobilised ligand	70%
CN(C)c1ncc(F)c(-c2cnn3ncccc23)n1	KIT V559D/V654A	binding	68%
COc1cnc(Nc2cccc(S(N)(=O)=O)c2)nc1N1CCN(c2ccccc2)C(=O)C1	KIT L576P	binding, competition with immobilised ligand	100%
Nc1cnc(N2CCc3cc(S(=O)(=O)Nc4c(F)cc(Cl)cc4F)cc(N4CCCC4=O)c32)nc1	KIT D816H	cell-free assay, competition with immobilised ligand	100%
O=C(c1ccc(Nc2ncc(Cl)c(-c3ccc(Cl)s3)n2)cc1)N1CCC(N2CCCC2)CC1	Mast/stem cell growth factor receptor Kit (KIT, Homo sapiens, UniProt P10721)	binding, competition with immobilised ligand	0.05%
